The format of data set [1] is in vivo, Balb/c mice. The procedure, abridged: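 Male or unspecified Balb/c mice (20–22 g), fasted overnight, four groups of five. Single oral doses were given in 0.5% DMSO/10% Solutol/water at 10 mL/kg: test compound 20 mg/kg and 5-FU 40 mg/kg, alone or combined. Retro-orbital blood was taken at 0–10 h into EDTA by sparse sampling, two samples per group. Plasma (50 μL) was protein-precipitated with methanol, centrifuged, and the organic layer analysed.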

The test system of a further data set is HCT-116^G13D. Put plainly: SRB assay. The following applies: Homo sapiens, 48 h. Type of data set: cell-based. The procedure, abridged:
(§1)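 Sulforhodamine B assay. Cells were plated at 5000–10,000/well according to doubling time, then after 24 h exposed to a 7-point, 2-fold dilution series for 48 h at 37 °C, with paclitaxel as positive control. Cells were TCA-fixed 1 h at 4 °C and stained with 0.4% SRB, with unbound dye removed by 1% acetic acid. Bound dye was dissolved in 10 mM Tris pH 10.4 and read at 540 nm. IC50 was obtained by curve fitting; quadruplicates.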

Data set [2] deals with ALDH1A1, ALDH1A3 and ALDH3A1. The data set is described as follows: qRT-PCR after chemotherapy treatment. Type of data set: cell-based, Human. As to conditions: HCT-116^G13D and SW-620^G12V, 48 h. Summed up: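 Parental monolayers and 10-day colonospheres were treated 48 h with 5-FU (14.7/78 μM), test compound (1.7/2.2 μM) or both, with 0.2% DMSO (final) as control. RNA was extracted with Tri-reagent and DNase-treated, then reverse-transcribed. SYBR green qPCR ran 95 °C 2 min, then 40 cycles of 95 °C 5 s/60 °C 5 s, with a final 72 °C 5 min. Expression was normalised to GAPDH.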

Data set [3] has as its system HCT-116^G13D-CSCs derived colonospheres. The data set is described as follows: 3D colonospheres chemotherapy treatment. The following applies: 5-FU 14.7 μM, even with prolonged exposure. Type of data set: cell-based, Human. The procedure, abridged:
(§2)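 Colonospheres grown from single-cell suspensions at low density in serum-free DMEM/F12 with FGF (10 ng/mL), EGF (20 ng/mL) and B27. Medium was refreshed every 3–4 days, and spheres were passaged by syringe dissociation. After ten days of growth, parental- or CSC-derived colonospheres were exposed to 5-FU (14.7/78 μM) and/or test compound (1.7/2.2 μM). Response was judged by metabolically active cells and sphere dissociation, with phase-contrast imaging.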

The test system of data set [4] is SW-620^G12V-CSC derived colonospheres. Put plainly: 3D colonospheres chemotherapy treatment. The format is cell-based, Human. The following applies: 5-FU 78 μM, even with prolonged exposure. The procedure, abridged:
as §2

A further data set relates to ABCB1. The data set is described as follows: qRT-PCR after chemotherapy treatment. The format is cell-based, Human. As to conditions: HCT-116^G13D- and SW-620^G12V–CSCs, 48 h; printed '∼4 and 2-fold' for 'ABCB1 and ABCC1'. In general terms: In qPCR the cycle at which signal appears reflects the starting amount.
The next data set deals with SW-620^G12V. The data set is described as follows: SRB assay. The format is cell-based. The following applies: Homo sapiens, 48 h. Summed up:
as §1

Data set [5] concerns HCT-116^G13D parental derived colonospheres. The data set is described as follows: 3D colonospheres chemotherapy treatment. The following applies: 5-FU 14.7 μM, PMBA 1.7 μM, after ten days of growth. Type of data set: cell-based, Human. The procedure, abridged: as §2
The next data set deals with advanced CRC. As to conditions: background statement, ref not given; cited from earlier work.
Another data set deals with ABCC1. Put plainly: qRT-PCR after chemotherapy treatment. As to conditions: HCT-116^G13D- and SW-620^G12V–CSCs, 48 h; printed '∼4 and 2-fold' for 'ABCB1 and ABCC1'. Type of data set: cell-based, Human.
Setting [6] is: Balb/c, mouse, plasma, po, 40 mg.

Results on 1 molecule are retold here after article PMC9014391 (Heliyon, 2022).

As to `O=c1[nH]cc(F)c(=O)[nH]1` [5-FU, 5-Fluorouracil], the Vd in data set [1] (5-FU alone, oral 40 mg) stood at 56.32 L/kg. Besides, in data set [1] (setting [6]), the AUC(0-inf) (as a rule, the area under the concentration-time curve extrapolated to infinity) was found to be 1140 ng·h/mL; the AUC(0-t) (commonly exposure summed from dosing to a finite time, without extrapolation to infinity) amounted to 1110 ng·h/mL; the highest level (Cmax) was 2450 ng/mL; the half-life (in general, how long it takes for the measured level to halve) is 1.1 h. Moreover, in the data set on HCT-116^G13D, 14.8 µM corresponded to half-maximal inhibition (IC50). Also, in [2], the “ALDH1A1, ALDH1A3 and ALDH3A1 expression” value is recorded as “did not alter the expression”. The “response of colonospheres to treatment” value in data set [3] is on record as “resistant”. The “response of colonospheres to treatment” value in data set [4] is “resistant”. Moreover, in the data set on ABCB1, the “ABCB1 expression, fold down regulated” value is “did not alter the expression”. For the same molecule, the IC50 (usually the concentration at which inhibition is half-maximal) with SW-620^G12V was 78.3 µM. In data set [5], the “response of colonospheres to treatment” value is recorded as “sensitive”. The curative accountability with advanced CRC is given as 10–15%. Moreover, the “ABCC1 expression, fold down regulated” value with ABCC1 is on record as “did not alter the expression”.
